In ChEMBL document CHEMBL1932938, “From COX-2 inhibitor nimesulide to potent anti-cancer agent: synthesis, in vitro, in vivo and pharmacokinetic evaluation” (Eur J Med Chem, 2012):

Key:
SK-BR-3 [1] = assay: Cell cycle arrest in human SK-BR-3 cells assessed as accumulation at Sub-G1 phase at 0.25 uM after 3 hrs using propidium iodide staining by FACS analysis; assay type: functional
SK-BR-3 [2] = assay: Cell cycle arrest in human SK-BR-3 cells assessed as accumulation at G2/M phase at 0.10 uM after 3 hrs using propidium iodide staining by FACS analysis; assay type: functional
Outline: (§1)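 SKBR-3 cells in RPMI1640 with 10% heat-inactivated FBS at 37 °C and 5% CO₂ were treated for the stated times. Cells were fixed overnight in 70% EtOH at −20 °C, then stained with propidium iodide buffer (38 mM sodium citrate pH 7.5, 69 µM PI, 120 µg/mL RNase A) for 15 min at room temperature in the dark. Up to 1×10⁴ gated cells were analyzed by flow cytometry, giving percent distribution per phase.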

SK-BR-3 [3] = assay: Cell cycle arrest in human SK-BR-3 cells assessed as accumulation at Sub-G1 phase at 0.10 uM after 6 hrs using propidium iodide staining by FACS analysis; assay type: functional
SK-BR-3 [4] = assay: Cell cycle arrest in human SK-BR-3 cells assessed as accumulation at G1 phase at 0.25 uM after 12 hrs using propidium iodide staining by FACS analysis; assay type: functional; outline: as §1
SK-BR-3 [5] = assay: Cell cycle arrest in human SK-BR-3 cells assessed as accumulation at S phase at 0.25 uM after 12 hrs using propidium iodide staining by FACS analysis; assay type: functional
SK-BR-3 [6] = assay: Cell cycle arrest in human SK-BR-3 cells assessed as accumulation at G2/M phase at 5 uM after 12 hrs using propidium iodide staining by FACS analysis; assay type: functional; outline: as §1
SK-BR-3 [7] = assay: Cell cycle arrest in human SK-BR-3 cells assessed as accumulation at S phase at 0.10 uM after 24 hrs using propidium iodide staining by FACS analysis; assay type: functional; outline: as §1
SK-BR-3 [8] = assay: Cell cycle arrest in human SK-BR-3 cells assessed as accumulation at G1 phase at 0.25 uM after 24 hrs using propidium iodide staining by FACS analysis; assay type: functional; outline: as §1
SK-BR-3 [9] = assay: Cell cycle arrest in human SK-BR-3 cells assessed as accumulation at G1 phase at 0.50 uM after 24 hrs using propidium iodide staining by FACS analysis; assay type: functional; outline: as §1
SK-BR-3 [10] = assay: Cell cycle arrest in human SK-BR-3 cells assessed as accumulation at S phase at 0.50 uM after 24 hrs using propidium iodide staining by FACS analysis; assay type: functional
SK-BR-3 [11] = assay: Cell cycle arrest in human SK-BR-3 cells assessed as accumulation at S phase at 5 uM after 24 hrs using propidium iodide staining by FACS analysis; assay type: functional
RPMI-8226 = assay: Growth inhibition of human RPMI8226 cells after 48 hrs by SRB assay; assay type: functional
EKVX = assay: Growth inhibition of human EKVX cells after 48 hrs by SRB assay; assay type: functional
HOP-62 = assay: Growth inhibition of human HOP62 cells after 48 hrs by SRB assay; assay type: functional
NCI-H522 = assay: Growth inhibition of human NCI-H522 cells after 48 hrs by SRB assay; assay type: functional
COLO 205 = assay: Growth inhibition of human COLO205 cells after 48 hrs by SRB assay; assay type: functional
OVCAR-4 = assay: Growth inhibition of human OVCAR4 cells after 48 hrs by SRB assay; assay type: functional
OVCAR-5 = assay: Growth inhibition of human OVCAR5 cells after 48 hrs by SRB assay; assay type: functional
A498 = assay: Growth inhibition of human A498 cells after 48 hrs by SRB assay; assay type: functional
ACHN = assay: Growth inhibition of human ACHN cells after 48 hrs by SRB assay; assay type: functional
CAKI-1 = assay: Growth inhibition of human Caki1 cells after 48 hrs by SRB assay; assay type: functional
[12] = (§2) Growth inhibition of human Hs 578T cells after 48 hrs by SRB assay; assay type: functional
Hs-578T = assay: as §2; assay type: functional
Mus musculus = assay: Toxicity in BALB/c athymic nu/nu mouse xenografted with human HT-29 cells assessed as effect on body weight at 5 mg/kg/day, ip administered 5 times per week for 3 weeks; assay type: organism-based; parameters: route intraperitoneal; conditions: in vivo, 504 h
Outline: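 BALB/c nu/nu mice, three per group, each inoculated s.c. with HT29 cells in Matrigel at two sites. Dosing began once tumors reached about 200 mm³: 5 mg/kg/d i.p., five times weekly for three weeks, in sesame oil with 1% DMSO. Controls received vehicle only. Body weight was recorded weekly.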

[13] = Terminal half life in Sprague-Dawley rat at 20 mg/kg, ip; assay type: ADME, organism-based; parameters: dose 20 mg/kg, route intraperitoneal; conditions: in vivo, read-out: beta t1/2 (converted)
Outline: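 Male Sprague–Dawley rats (300–350 g, n=3), fasted overnight with water allowed. Single 20 mg/kg i.p. dose in PBS with 0.1% Tween80 and 20% DMSO. Blood taken from saphenous and femoral veins into heparinized tubes at 0, 0.25, 0.5, 1, 2, 4, 8 and 24 h. Plasma quantified by LC-MS/MS (MRM, 483.3→404.3) after tert-butyl methyl ether/hexane extraction. Parameters derived non-compartmentally.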

[14] = AUC (0 to t) in Sprague-Dawley rat at 20 mg/kg, ip; assay type: ADME, organism-based; parameters: dose 20 mg/kg, route intraperitoneal; conditions: plasma
Outline: (§3)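 Male Sprague–Dawley rats (300–350 g), n=3, fasted overnight with water available, given a single 20 mg/kg i.p. dose in PBS with 0.1% Tween80 and 20% DMSO. Blood drawn into heparinized tubes at 0, 0.25, 0.5, 1, 2, 4, 8 and 24 h. Plasma measured by LC-MS/MS against an internal standard. Parameters from non-compartmental analysis.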

[15] = Apparent oral clearance in Sprague-Dawley rat at 20 mg/kg, ip; assay type: ADME, organism-based; parameters: dose 20 mg/kg; conditions: in vivo; outline: as §3
SK-BR-3 [16] = assay: Cell cycle arrest in human SK-BR-3 cells assessed as accumulation at G1 phase at 5 uM after 3 hrs using propidium iodide staining by FACS analysis; assay type: functional; outline: as §1
SK-BR-3 [17] = assay: Cell cycle arrest in human SK-BR-3 cells assessed as accumulation at S phase at 0.25 uM after 3 hrs using propidium iodide staining by FACS analysis; assay type: functional
SK-BR-3 [18] = assay: Cell cycle arrest in human SK-BR-3 cells assessed as accumulation at Sub-G1 phase at 0.25 uM after 6 hrs using propidium iodide staining by FACS analysis; assay type: functional
SK-BR-3 [19] = assay: Cell cycle arrest in human SK-BR-3 cells assessed as accumulation at G2/M phase at 0.50 uM after 6 hrs using propidium iodide staining by FACS analysis; assay type: functional; outline: as §1
[20] = read-out: LC50 (the source's name)

`Cc1ccc(C)c(COc2cc(NC(=O)c3ccc4c(c3)OCO4)ccc2N(C)S(C)(=O)=O)c1` showed an Activity (SK-BR-3 [1]) of 3.23%, an Activity (SK-BR-3 [2]) of 8.83% and an Activity (SK-BR-3 [3]) of 3.6%. The Activity (SK-BR-3 [4]) was 73.62%, the Activity (SK-BR-3 [5]) was 6.14% and the Activity (SK-BR-3 [6]) was 20.54%. For the same compound, the Activity (SK-BR-3 [7]) was 8.91%, the Activity (SK-BR-3 [8]) was 41.27% and the Activity (SK-BR-3 [9]) was 31.77%. For the same compound, the Activity (SK-BR-3 [10]) was 11.21%, the Activity (SK-BR-3 [11]) was 11.53% and the “growth inhibition (GI)” value (RPMI-8226) was “Dose-dependent effect”. The GI50 (RPMI-8226; RPMI-8226, 48 h) was 290 nM, the CC50 (RPMI-8226; RPMI-8226, 48 h, read-out: LC50 (the source's name)) was > 100000 nM and the GI50 (EKVX) was 598 nM. For the same compound, the TGI (EKVX) was > 100000 nM, the “growth inhibition (GI)” value (EKVX) was “Dose-dependent effect” and the CC50 (EKVX; [20]) was > 100000 nM. For the same compound, the “growth inhibition (GI)” value (HOP-62) was “Dose-dependent effect”, the GI50 (HOP-62; HOP-62, 48 h) was 329 nM and the TGI (HOP-62; HOP-62, 48 h) was > 100000 nM. For the same compound, the CC50 (HOP-62; HOP-62, 48 h, read-out: LC50 (the source's name)) was > 100000 nM, the “growth inhibition (GI)” value (NCI-H522) was “Dose-dependent effect” and the GI50 (NCI-H522; NCI-H522, 48 h) was 33.5 nM. For the same compound, the TGI (NCI-H522; NCI-H522, 48 h) was 240 nM, the CC50 (NCI-H522; NCI-H522, 48 h, read-out: LC50 (the source's name)) was > 100000 nM and the “growth inhibition (GI)” value (COLO 205) was “Dose-dependent effect”. The GI50 (COLO 205; COLO 205, 48 h) was 318 nM, the TGI (COLO 205; COLO 205, 48 h) was 1070 nM and the CC50 (COLO 205; COLO 205, 48 h, read-out: LC50 (the source's name)) was > 100000 nM. For the same compound, the “growth inhibition (GI)” value (OVCAR-4) was “Dose-dependent effect”, the TGI (OVCAR-4; OVCAR-4, 48 h) was > 100000 nM and the CC50 (OVCAR-4; OVCAR-4, 48 h, read-out: LC50 (the source's name)) was > 100000 nM. The “growth inhibition (GI)” value (OVCAR-5) was “Dose-dependent effect”, the GI50 (OVCAR-5; OVCAR-5, 48 h) was 538 nM and the TGI (OVCAR-5; OVCAR-5, 48 h) was > 100000 nM. For the same compound, the “growth inhibition (GI)” value (A498) was “Dose-dependent effect”, the TGI (A498; A498, 48 h) was 853 nM and the CC50 (A498; A498, 48 h, read-out: LC50 (the source's name)) was > 100000 nM. For the same compound, the GI50 (ACHN) was 687 nM, the TGI (ACHN) was > 100000 nM and the “growth inhibition (GI)” value (ACHN) was “Dose-dependent effect”. For the same compound, the CC50 (ACHN; [20]) was > 100000 nM, the “growth inhibition (GI)” value (CAKI-1) was “Dose-dependent effect” and the TGI (CAKI-1; CAKI-1, 48 h) was > 100000 nM. The CC50 (CAKI-1; CAKI-1, 48 h, read-out: LC50 (the source's name)) was > 100000 nM, the GI50 [12] was 87 nM and the CC50 [12, 20] was > 100000 nM. For the same compound, the “growth inhibition (GI)” value (Hs-578T) was “Dose-dependent effect”, the Activity (Mus musculus) was “Non-toxic” and the half-life [13] was 3.12 h. It also gave an AUC(0-t) [14] of 16300 ng·h/mL, a CL/F [15] of 8 mL/min and an Activity (SK-BR-3 [16]) of 69.09%. It also gave an Activity (SK-BR-3 [17]) of 16.34%, an Activity (SK-BR-3 [18]) of 3.49% and an Activity (SK-BR-3 [19]) of 13.9%.
